The text below walks through data of PMC5920785 (Bioorganic & medicinal chemistry, 2017).

Broadly, the Ki is the equilibrium dissociation constant of an inhibitor or competing ligand from its target.

The target of series [1] is 20S constitutive proteasome CT-L (β5) (Homo sapiens, UniProt P20618+P28074). The series can be described thus: In vitro proteasome activity assay, constitutive proteasome CT-L activity. It counts as biochemical.
Series [2] deals with 20S constitutive proteasome C-L (β1) (Homo sapiens, UniProt P28072+Q99436). The series can be described thus: In vitro proteasome activity assay, constitutive proteasome C-L activity. It counts as biochemical.
Series [3] deals with 20S constitutive proteasome T-L (β2) (Homo sapiens, UniProt P49720+Q99436). Kind of series: In vitro proteasome activity assay, constitutive proteasome T-L activity. It counts as biochemical.
Series [4] has as its target immunoproteasome CT-L (β5) (Homo sapiens, UniProt P20618+P28062). Kind of series: In vitro proteasome activity assay, immunoproteasome CT-L activity. The note with it: for change of CT-L activity of the immunoproteasome on inhibition of T-L activity: Fig. S1; for effect on CT-L activity of the immunoproteasome: at ≤10 μM. It counts as biochemical.
For series [5], the target named is immunoproteasome C-L (β1) (Homo sapiens, UniProt P28065). Kind of series: In vitro proteasome activity assay, immunoproteasome C-L activity. It counts as biochemical. Particulars: for effect on C-L activity of the immunoproteasome: at ≤10 μM.
The target in series [6] is immunoproteasome T-L (β2) (Homo sapiens, UniProt P40306+P49720). Kind of series: In vitro proteasome activity assay, immunoproteasome T-L activity. It counts as biochemical.
In series [7] the test system is MYCN2 neuroblastoma cells. Kind of series: Cell viability assay. It counts as cell-based, human. Particulars: MTS; for effect on viability of MYCN2 cells: highest concentration tested (1 μM), 24 h exposure. An outline of the steps: (§1)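 Cells plated overnight in RPMI with 10% heat-inactivated FBS, penicillin (100 U/ml) and streptomycin (100 μg/ml), at 37 °C in humidified 5% CO2. […] MTS read-out by absorbance at 490 nm. Two experiments, each in triplicate wells (n=6); viability averaged relative to untreated cells.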

Series [8] has as its system SK-N-Be(2)c neuroblastoma cells. Kind of series: Cell viability assay. It counts as cell-based, human. Particulars: highest concentration tested (1 μM), 24 h exposure, MTS. Summed up:
as §1

Series [9] concerns SK-N-SH neuroblastoma cells. Kind of series: Cell viability assay. It counts as cell-based, human. The note with it: MTS; for effect on viability of SK-N-SH cells: highest concentration tested (1 μM), 24 h exposure. An outline of the steps:
as §1

In the case of `CC(C)Cc1ccc([C@H](C)C(=O)N[C@H](C(=O)N[C@H]2CSCCNC(=O)/C=C/[C@H](C)NC2=O)C(C)C)cc1` [Compound 5, (S)-2-((S)-2-(4-Isobutylphenyl)propanamido)-3-methyl-N-((8S,11R,E)-8-methyl-5,10-dioxo-1-thia-4,9-diazacyclododec-6-en-11-yl)butanamide], the Ki in series [1] was 910 nM; in series [2] it was more than 10000 nM; in series [3], 1070 nM; in [4], more than 10000 nM; in series [5] it was more than 10000 nM; in series [6], 740 nM. Besides, the “change of CT-L activity of the immunoproteasome on inhibition of T-L activity” value in [4] is reported as “stimulate the CT-L activity”. The “effect on CT-L activity of the immunoproteasome” value (“effect on CT-L activity” for short) in [4] is “no effect”. The “effect on C-L activity of the immunoproteasome” value (“effect on C-L activity” below) in series [5] is recorded as “no effect”. Also, the “effect on viability of MYCN2 cells” value in [7] was “minimal effects”. Besides, the “effect on viability of SK-N-Be(2)c cells” value in series [8] is “minimal effects”. Moreover, the “effect on viability of SK-N-SH cells” value in [9] is recorded as “minimal effects”.

On to `CC(C)C[C@H](NC(=O)[C@H](Cc1ccccc1)NC(=O)c1cnccn1)B(O)O` [BTZ, bortezomib, reference compound], for which the “cytotoxic effect in MYCN2 cells” value in [7] (at 0.1–1 μM, 24 h) was “strong cytotoxic effects”. For the same molecule, the “cytotoxic effect in SK-N-SH cells” value in series [9] (at 0.1–1 μM, 24 h) is “strong cytotoxic effects”.

Take `CCCCCCCCCCCCNC(=O)N[C@H](C(=O)N[C@H]1CSCCNC(=O)/C=C/[C@H](C)NC1=O)C(C)C` [Compound 1, (S)-2-(3-Dodecylureido)-3-methyl-N-((8S,11R,E)-8-methyl-5,10-dioxo-1-thia-4,9-diazacyclododec-6-en-11-yl)butanamide]: the inhibitory constant (Ki) was 280 nM in [1]; more than 10000 nM in [2]; 1760 nM in [3]; more than 10000 nM in series [4]; more than 10000 nM in [5]; 1390 nM in [6]. Also, the “effect on CT-L activity” value in [4] is given as “no effect”. Also, the “effect on C-L activity” value in [5] is “no effect”.

With `CC(C)[C@H](NC(=O)c1cnccn1)C(=O)N[C@H]1CSCCNC(=O)/C=C/[C@H](C)NC1=O` [Compound 6, N-((S)-3-Methyl-1-(((8S,11R,E)-8-methyl-5,10-dioxo-1-thia-4,9-diazacyclododec-6-en-11-yl)amino)-1-oxobutan-2-yl)pyrazine-2-carboxamide], the Ki in series [1] is 1220 nM; in [2], more than 10000 nM; in series [3] it was 920 nM; in series [4], more than 10000 nM; in series [5], more than 10000 nM; in series [6], 750 nM. Further, the “change of CT-L activity of the immunoproteasome on inhibition of T-L activity” value in series [4] was “stimulate the CT-L activity”. Moreover, the “effect on CT-L activity” value in series [4] was “no effect”. In series [5], the “effect on C-L activity” value is on record as “no effect”. The “effect on viability of MYCN2 cells” value in series [7] is listed as “minimal effects”. Further, the “effect on viability of SK-N-Be(2)c cells” value in [8] is “minimal effects”. For the same molecule, the “effect on viability of SK-N-SH cells” value in [9] is “minimal effects”.
